Converted amounts (≈) assume the structure as drawn.
Tests used:
Type in all cases: functional
Streptococcus pneumoniae [1] = assay: Antimicrobial activity against drug-resistant Streptococcus pneumoniae isolate 3665 after 14 passages with Telithromycin measured after 10 antibiotic-free subculture by multi-step resistance selection technique
Streptococcus pneumoniae [2] = assay: Antimicrobial activity against drug-resistant Streptococcus pneumoniae isolate 3243 after 20 passages with moxifloxacin measured after 10 antibiotic-free subculture by multi-step resistance selection technique
Outline: (§1)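 Mutants selected by daily broth passage in subinhibitory drug in cation-adjusted Mueller-Hinton broth with 5% lysed horse blood. Stability was tested by 10 daily passages on blood agar without antibiotic, then macrodilution MIC.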

Streptococcus pneumoniae [3] = assay: Antimicrobial activity against drug-resistant Streptococcus pneumoniae isolate 37 after 50 passages by multi-step resistance selection technique
Outline: (§2)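 Daily serial passage in broth at subinhibitory drug levels: 1 ml cation-adjusted Mueller-Hinton broth with 5% lysed horse blood; fresh broth for tigecycline. Each day 10 μl inoculum taken from the tube one to two dilutions below MIC matching growth-control turbidity, used to set next MIC.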

Streptococcus pneumoniae [4] = assay: Antimicrobial activity against drug-resistant Streptococcus pneumoniae isolate 3274 after 48 passages with Telithromycin measured after 10 antibiotic-free subculture by multi-step resistance selection technique; outline: as §1
Streptococcus pneumoniae [5] = assay: Antimicrobial activity against drug-resistant Streptococcus pneumoniae isolate 3243 after 50 passages by multi-step resistance selection technique
Outline: (§3)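 Daily serial passage in subinhibitory drug levels in 1 ml cation-adjusted Mueller-Hinton broth with 5% lysed horse blood; fresh broth for tigecycline. Each day, 10 μl were taken from the tube one to two dilutions below the MIC whose turbidity matched the growth control, and used to set the next MIC. […] MIC by macrodilution.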

Streptococcus pneumoniae [6] = assay: Antimicrobial activity against drug-resistant Streptococcus pneumoniae isolate 1076 after 14 passages with Telithromycin measured after 10 antibiotic-free subculture by multi-step resistance selection technique; outline: as §1
Streptococcus pneumoniae [7] = assay: Antimicrobial activity against drug-resistant Streptococcus pneumoniae isolate 1077 after 15 passages with Telithromycin measured after 10 antibiotic-free subculture by multi-step resistance selection technique; outline: as §1
Streptococcus pneumoniae [8] = assay: Antimicrobial activity against drug-resistant Streptococcus pneumoniae isolate 24 after 50 passages with moxifloxacin measured after 10 antibiotic-free subculture by multi-step resistance selection technique; outline: as §1
Streptococcus pneumoniae [9] = assay: Antimicrobial activity against drug-resistant Streptococcus pneumoniae isolate 3243 after 41 passages with clarithromycin measured after 10 antibiotic-free subculture by multi-step resistance selection technique
Streptococcus pneumoniae [10] = assay: Antimicrobial activity against drug-resistant Streptococcus pneumoniae isolate 3009 after 21 passages with gemifloxacin measured after 10 antibiotic-free subculture by multi-step resistance selection technique; outline: as §1
Streptococcus pneumoniae [11] = assay: Antimicrobial activity against drug-resistant Streptococcus pneumoniae isolate 3676 after 50 passages by multi-step resistance selection technique
Outline: as §2, with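 “MIC. Continued until ≥8-fold MIC rise, minimum 14, maximum 50 passages; MIC read by macrodilution.” for “MIC.”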

Streptococcus pneumoniae [12] = assay: Antimicrobial activity against drug-resistant Streptococcus pneumoniae isolate 24 after 50 passages by multi-step resistance selection technique
Outline: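 Daily serial passage in subinhibitory drug levels in 1 ml cation-adjusted Mueller-Hinton broth with 5% lysed horse blood; fresh broth for tigecycline. Each day, 10 μl were taken from the tube one to two dilutions below the MIC whose turbidity matched the growth control, and used to set the next MIC. MIC by macrodilution.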

Streptococcus pneumoniae [13] = assay: Antimicrobial activity against drug-resistant Streptococcus pneumoniae isolate 3243 by NCCLS M7-A7 method
Streptococcus pneumoniae [14] = assay: Antimicrobial activity against drug-resistant Streptococcus pneumoniae isolate 3009 after 21 passages by multi-step resistance selection technique; outline: as §3
Streptococcus pneumoniae [15] = assay: Antimicrobial activity against drug-resistant Streptococcus pneumoniae isolate 2527 after 14 passages by multi-step resistance selection technique; outline: as §3
Streptococcus pneumoniae [16] = assay: Antimicrobial activity against drug-resistant Streptococcus pneumoniae isolate 3676 after 14 passages by multi-step resistance selection technique
Outline: as §2, with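 “MIC. Continued until ≥8-fold MIC rise, minimum 14, maximum 50 passages; MIC read by macrodilution.” for “MIC.”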

Streptococcus pneumoniae [17] = assay: Antimicrobial activity against drug-resistant Streptococcus pneumoniae isolate 1077 after 15 passages by multi-step resistance selection technique
Outline: (§4)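 Daily serial passage in subinhibitory drug in cation-adjusted Mueller-Hinton broth with 5% lysed horse blood, 1 ml per tube, fresh broth for tigecycline. Each day, 10 μl was taken from the tube one to two dilutions below the MIC whose turbidity matched the growth control and used for the next MIC. Passaging ran until MIC rose ≥8 times, minimum 14 and maximum 50 passages. Clone MICs were read by macrodilution.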

Streptococcus pneumoniae [18] = assay: Antimicrobial activity against drug-resistant Streptococcus pneumoniae isolate 3274 after 48 passages by multi-step resistance selection technique; outline: as §4
Streptococcus pneumoniae [19] = assay: Antimicrobial activity against drug-resistant Streptococcus pneumoniae isolate 3243 after 29 passages by multi-step resistance selection technique; outline: as §4
Streptococcus pneumoniae [20] = assay: Antimicrobial activity against drug-resistant Streptococcus pneumoniae isolate 3413 after 30 passages by multi-step resistance selection technique; outline: as §4
Streptococcus pneumoniae [21] = assay: Antimicrobial activity against drug-resistant Streptococcus pneumoniae isolate 1076 after 14 passages by multi-step resistance selection technique; outline: as §3
Streptococcus pneumoniae [22] = assay: Antimicrobial activity against drug-resistant Streptococcus pneumoniae isolate 24 after 14 passages by multi-step resistance selection technique; outline: as §3
Streptococcus pneumoniae [23] = assay: Antimicrobial activity against drug-resistant Streptococcus pneumoniae isolate 3665 after 14 passages by multi-step resistance selection technique; outline: as §3
Streptococcus pneumoniae [24] = assay: Antimicrobial activity against drug-resistant Streptococcus pneumoniae isolate 37 after 14 passages by multi-step resistance selection technique
Outline: as §2, with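 “MIC. Continued until ≥8-fold MIC rise, minimum 14, maximum 50 passages; MIC read by macrodilution.” for “MIC.”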

| Compound | MIC (Streptococcus pneumoniae [1]) | MIC (Streptococcus pneumoniae [2]) | MIC (Streptococcus pneumoniae [3]) | MIC (Streptococcus pneumoniae [4]) | MIC (Streptococcus pneumoniae [5]) | MIC (Streptococcus pneumoniae [6]) | MIC (Streptococcus pneumoniae [7]) | MIC (Streptococcus pneumoniae [8]) | MIC (Streptococcus pneumoniae [9]) | MIC (Streptococcus pneumoniae [10]) | MIC (Streptococcus pneumoniae [11]) | MIC (Streptococcus pneumoniae [12]) | MIC (Streptococcus pneumoniae [13]) | further results |
| --- | --- | --- | --- | --- | --- | --- | --- | --- | --- | --- | --- | --- | --- | --- |
| CO/N=C(\C(=O)N[C@@H]1C(=O)N2C(C(=O)O)=C(CSc3nc(=O)c(O)nn3C)CS[C@H]12)c1csc(N)n1 [CEFTRIAXONE] | 0.06 µg/mL (≈ 0.108 µM) | 0.06 µg/mL (≈ 0.108 µM) | 1 µg/mL (≈ 1.8 µM) | 0.125 µg/mL (≈ 0.225 µM) | 0.25 µg/mL (≈ 0.451 µM) | 0.03 µg/mL (≈ 0.0541 µM) | 0.016 µg/mL (≈ 0.0289 µM) | 1 µg/mL (≈ 1.8 µM) | 0.125 µg/mL (≈ 0.225 µM) | 0.03 µg/mL (≈ 0.0541 µM) | 0.06 µg/mL (≈ 0.108 µM) | 2 µg/mL (≈ 3.61 µM) | 0.125 µg/mL (≈ 0.225 µM) | – |
| CO/N=C1\CN(c2nc3c(cc2F)c(=O)c(C(=O)O)cn3C2CC2)CC1CN (configuration not stated) [GEMIFLOXACIN] | 0.03 µg/mL (≈ 0.077 µM) | 0.06 µg/mL (≈ 0.154 µM) | 0.016 µg/mL (≈ 0.0411 µM) | 0.03 µg/mL (≈ 0.077 µM) | 0.06 µg/mL (≈ 0.154 µM) | 0.25 µg/mL (≈ 0.642 µM) | 0.25 µg/mL (≈ 0.642 µM) | 0.5 µg/mL (≈ 1.28 µM) | 0.03 µg/mL (≈ 0.077 µM) | 2 µg/mL (≈ 5.14 µM) | 0.03 µg/mL (≈ 0.077 µM) | 0.03 µg/mL (≈ 0.077 µM) | 0.016 µg/mL (≈ 0.0411 µM) | MIC (Streptococcus pneumoniae [14]): 1 µg/mL (≈ 2.57 µM); MIC (Streptococcus pneumoniae [15]): 2 µg/mL (≈ 5.14 µM) |
| C[C@@H](O)[C@H]1C(=O)N2C(C(=O)O)=C(SCCNC=N)C[C@H]12 [IMIPENEM ANHYDROUS] | 0.008 µg/mL (≈ 0.0267 µM) | 0.004 µg/mL (≈ 0.0134 µM) | 0.5 µg/mL (≈ 1.67 µM) | 0.016 µg/mL (≈ 0.0534 µM) | 0.016 µg/mL (≈ 0.0534 µM) | 0.004 µg/mL (≈ 0.0134 µM) | 0.008 µg/mL (≈ 0.0267 µM) | 0.5 µg/mL (≈ 1.67 µM) | 0.03 µg/mL (≈ 0.1 µM) | 0.008 µg/mL (≈ 0.0267 µM) | 0.016 µg/mL (≈ 0.0534 µM) | 0.5 µg/mL (≈ 1.67 µM) | 0.016 µg/mL (≈ 0.0534 µM) | – |
| CC[C@H]1OC(=O)[C@H](C)C(=O)[C@H](C)[C@@H](O[C@@H]2O[C@H](C)C[C@H](N(C)C)[C@H]2O)[C@](C)(OC)C[C@@H](C)C(=O)[C@H](C)[C@H]2N(CCCCn3cnc(-c4cccnc4)c3)C(=O)O[C@]12C [TELITHROMYCIN] | 0.25 µg/mL (≈ 0.308 µM) | 0.016 µg/mL (≈ 0.0197 µM) | – | 0.5 µg/mL (≈ 0.616 µM) | – | > 64 µg/mL | 0.25 µg/mL (≈ 0.308 µM) | 0.25 µg/mL (≈ 0.308 µM) | 0.016 µg/mL (≈ 0.0197 µM) | 0.03 µg/mL (≈ 0.0369 µM) | – | – | 0.004 µg/mL (≈ 0.00493 µM) | MIC (Streptococcus pneumoniae [16]): 2 µg/mL (≈ 2.46 µM); MIC (Streptococcus pneumoniae [17]): 0.25 µg/mL (≈ 0.308 µM); MIC (Streptococcus pneumoniae [18]): 0.5 µg/mL (≈ 0.616 µM); MIC (Streptococcus pneumoniae [19]): 0.06 µg/mL (≈ 0.0739 µM); MIC (Streptococcus pneumoniae [20]): 0.25 µg/mL (≈ 0.308 µM); MIC (Streptococcus pneumoniae [21]): > 64 µg/mL; MIC (Streptococcus pneumoniae [22]): 32 µg/mL (≈ 39.4 µM); MIC (Streptococcus pneumoniae [23]): 2 µg/mL (≈ 2.46 µM); MIC (Streptococcus pneumoniae [24]): 4 µg/mL (≈ 4.93 µM) |
| CN(C)c1cc(NC(=O)CNC(C)(C)C)c(O)c2c1C[C@H]1C[C@H]3[C@H](N(C)C)C(O)=C(C(N)=O)C(=O)[C@@]3(O)C(O)=C1C2=O [TIGECYCLINE] | 0.03 µg/mL (≈ 0.0512 µM) | 0.03 µg/mL (≈ 0.0512 µM) | 0.016 µg/mL (≈ 0.0273 µM) | 0.03 µg/mL (≈ 0.0512 µM) | 0.03 µg/mL (≈ 0.0512 µM) | 0.03 µg/mL (≈ 0.0512 µM) | 0.03 µg/mL (≈ 0.0512 µM) | 0.03 µg/mL (≈ 0.0512 µM) | 0.03 µg/mL (≈ 0.0512 µM) | 0.016 µg/mL (≈ 0.0273 µM) | 0.016 µg/mL (≈ 0.0273 µM) | 0.03 µg/mL (≈ 0.0512 µM) | 0.03 µg/mL (≈ 0.0512 µM) | – |
